Screening data from PubChem.
Most compounds without a hit are left out; they make up all but 2.8% or so of the library.
CAL PDZ FP-1 = untagged CAL PDZ binding inhibitors, primary screen, biochemical, fluorescence polarization, HTS; Golgi-associated PDZ and coiled-coil motif-containing protein (Homo sapiens), Q9HD26; purified CAL PDZ, TMR-peptide fluorescence polarization, 1 h; inhibition, % at 24.9 µM; actives 0.92% (n = 300,000); AID 602252, 2012;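 active = mean inhibition of at least 30% with at least half of replicates also reaching 30%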;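 also: 0% = DMSO neutral control and 100% = excess unlabeled competitor peptide PRC23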
CAL PDZ FP-2 = CAL PDZ peptide-binding inhibitors, primary screen, biochemical, fluorescence polarization, Cer-tagged CAL PDZ, HTS; actives 0.02% (n = 330,000); inhibition, % at 20 µM; Golgi-associated PDZ and coiled-coil motif-containing protein (Homo sapiens), Q9HD26; purified CAL PDZ, TMR-peptide fluorescence polarization, 1 h;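 active = highest replicate inhibition of at least 40%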;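 also: plate controls were DMSO neutral control wells for no effect and unlabeled competitor peptide control wells for full effect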
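Assay system – tagged CAL PDZ protein CerCALP, purified · Timing – 1 h at RT · Compound – single point, 20 µM · Measured by – fluorescence polarization from S- and P-plane intensities, G-factor corrected · Evaluation – inhibition from polarization loss · Probe or stimulus – TMR reporter peptide T*-PRC34 · Buffer or medium – pH 7.4 phosphate-saline buffer, reducing agent, detergent, IgG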
dFosB act-1 = activators of delta FosB homodimer, primary screen, biochemical, fluorescence polarization, TAMRA-CDK5 oligo, single point; Protein FosB (Mus musculus), P13346; purified delta FosB; percent of positive-control signal above neutral wells; activation, % at 25 µM; actives 0.99% (n = 340,000); AID 493131, 2011;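 active = mean activation above about 17%, with every replicate also reaching it, limit read from the data, passing the limit was not always enough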
Target sequence (P13346 whole entry, looked up): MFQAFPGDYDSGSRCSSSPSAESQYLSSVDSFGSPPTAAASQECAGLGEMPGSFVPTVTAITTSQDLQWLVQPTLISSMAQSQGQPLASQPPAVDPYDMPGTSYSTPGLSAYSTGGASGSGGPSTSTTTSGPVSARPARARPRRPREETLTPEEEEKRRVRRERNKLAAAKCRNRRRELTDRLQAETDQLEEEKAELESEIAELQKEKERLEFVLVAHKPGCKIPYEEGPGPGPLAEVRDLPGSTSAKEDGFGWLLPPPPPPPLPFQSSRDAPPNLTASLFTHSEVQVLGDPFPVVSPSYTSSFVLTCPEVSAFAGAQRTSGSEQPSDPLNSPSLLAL
SR-BI uptake up = activators of SR-BI mediated DiI-HDL uptake, primary screen, ldlA[mSR-BI] CHO cells, DiI fluorescence | 3 h; 100 = double the neutral-control signal | activation, % at 12.5 µM | actives 0.096% (n = 320,000);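 active = mean replicate activation of at least 60% and every replicate at or above 60%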;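 also: 0% = median plate neutral-control signal and 100% = twice that signal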
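Test system: SR-BI-overexpressing, LDLR-lacking CHO cells. Measured by: DiI fluorescence, bottom read. Medium: Ham's F12 with 0.5% BSA, HEPES 25 mM, pH 7.4. Timing: 3 h uptake period with compound, 37 °C.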
SR-BI DiI inh = inhibitors of SR-BI mediated HDL lipid uptake, primary screen, ldlA[mSR-BI] cells, fluorescence, single point. Scavenger receptor class B member 1 (Mus musculus), Q61009. actives 0.96% (n = 320,000). inhibition, % at 12.5 µM. ldlA[mSR-BI] CHO cells, DiI-HDL uptake fluorescence, 3 h;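 active = mean replicate inhibition of at least 70% and a set share of replicates each scoring 70 or more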;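 also: 0% = median of neutral control wells and 100% = median of positive control wells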
dFosB act-2 = activators of mouse delta FosB DNA binding, confirmation, biochemical, fluorescence polarization, TAMRA-CDK5 oligo, cherry-picked samples; activation, % at 24.9 µM; 2,400 tested, under 10 active; shares compounds with dFosB act-1; AID 588690, 2011; purified delta FosB; normalised: neutral wells 0, positive control 100;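 active = highest replicate activation at or above 34% and every replicate reaching that threshold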;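 also: higher polarization means more probe DNA bound by delta FosB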
Numbers without * were called inactive.

Screening Cc1ccc2nc(-c3cccnc3SCC(=O)N3c4ccccc4CC3C)[nH]c2c1 (stereo not drawn) returned CAL PDZ FP-1 1.2, CAL PDZ FP-2 -4.3, dFosB act-1 29.0*, SR-BI uptake up -47.9, SR-BI DiI inh 47.9 and dFosB act-2 2.3.
O=C(C[N+]1(CC#Cc2ccccc2)CCOCC1)c1ccc(Cl)cc1 was read as CAL PDZ FP-1 -1.8, CAL PDZ FP-2 -1.6, dFosB act-1 1.2, SR-BI uptake up -14.2 and SR-BI DiI inh 14.2.
`O=C(Nn1cnnc1)c1cc(-c2cccc(Br)c2)nc2ccccc12` gave CAL PDZ FP-1 -3.3, CAL PDZ FP-2 -1.1, dFosB act-1 -15.4, SR-BI uptake up 0.6 and SR-BI DiI inh -0.6.
COc1ccc(C2c3ccc4ccccc4c3Oc3ncn(Cc4ccco4)c(=N)c32)cc1OC (stereo not drawn) was read as CAL PDZ FP-1 -8.7, CAL PDZ FP-2 -1.8, dFosB act-1 52.7*, SR-BI uptake up 9.4, SR-BI DiI inh -9.4 and dFosB act-2 5.2.
For O=C(Cn1cnc([N+](=O)[O-])c1)c1ccc(Cl)cc1 the results were CAL PDZ FP-1 -1.9, CAL PDZ FP-2 -0.6, dFosB act-1 -1.1, SR-BI uptake up 8.8 and SR-BI DiI inh -8.8.
For COc1cccc2sc(N(CCCN(C)C)C(=O)c3ccc(S(=O)(=O)N4CCc5ccccc5C4)cc3)nc12 the results were CAL PDZ FP-1 -1.4, CAL PDZ FP-2 -4.4, dFosB act-1 30.1*, SR-BI DiI inh -26.9 and dFosB act-2 1.3.
For Cc1c(N=C2N=C(NC(=O)Nc3ccc(Cl)cc3)c3ccccc32)c(=O)n(-c2ccccc2)n1C the results were CAL PDZ FP-2 -0.4, dFosB act-1 38.0*, SR-BI uptake up -18.5, SR-BI DiI inh 18.5 and dFosB act-2 -30.1.
Screening CC(C)C[C@@H](CN1CCCC1CN1C(=S)NC[C@@H]1Cc1ccc(O)cc1)N1C[C@H](Cc2ccccc2)N(CC2CCCCC2)C1=S (stereo partly drawn) returned CAL PDZ FP-1 4.9, CAL PDZ FP-2 0.7, dFosB act-1 52.0*, SR-BI uptake up -5.2, SR-BI DiI inh 5.2 and dFosB act-2 1.5.
O=C(COc1coc(CN2CCCc3ccccc32)cc1=O)Nc1ccc([N+](=O)[O-])cc1 was read as CAL PDZ FP-1 -2.1, CAL PDZ FP-2 -2.5, dFosB act-1 27.8*, SR-BI uptake up -27.9, SR-BI DiI inh 27.9 and dFosB act-2 6.8.
Screening COc1ccc(/C=N/NC(=O)c2ccc(Cl)cc2)cc1Cn1cc(Cl)cn1 returned CAL PDZ FP-1 -2.1, CAL PDZ FP-2 -3.8, dFosB act-1 40.2*, SR-BI uptake up -50.7, SR-BI DiI inh 50.7 and dFosB act-2 0.8.
COc1ccc(Nc2nnc(SCC(=O)/C=C3/N(C)c4ccccc4C3(C)C)s2)cc1 was read as CAL PDZ FP-1 2.7, CAL PDZ FP-2 0.3, dFosB act-1 42.8*, SR-BI uptake up -9.8, SR-BI DiI inh 9.8 and dFosB act-2 0.9.
For COc1ccc(CCNC(=O)c2nnn(CC(=O)Nc3ccc(C)cc3C)c2N)cc1OC the results were CAL PDZ FP-1 -1.0, CAL PDZ FP-2 -1.1, dFosB act-1 52.8*, SR-BI uptake up -46.6, SR-BI DiI inh 46.6 and dFosB act-2 6.0.
`O=C(Cn1ncc2c([nH]c3ccccc32)c1=O)NCCc1ccc(Cl)cc1` gave CAL PDZ FP-1 -1.7, CAL PDZ FP-2 -3.0, dFosB act-1 9.7, SR-BI uptake up -8.4 and SR-BI DiI inh 8.4.
CCN1CCN(c2ccc(N=Cc3ccccc3O)cc2)CC1 was read as CAL PDZ FP-1 2.8, CAL PDZ FP-2 0.1, dFosB act-1 -0.5, SR-BI uptake up 4.8 and SR-BI DiI inh -4.8.
Screening COc1ccc(OCCSCc2nnc(NC(=O)Nc3ccc(Cl)cc3)s2)cc1 returned CAL PDZ FP-1 -3.9, CAL PDZ FP-2 -2.4, dFosB act-1 23.6*, SR-BI uptake up -6.9, SR-BI DiI inh 6.9 and dFosB act-2 6.1.
